Data reported in PubChem BioAssay.
The source made the active and inactive calls.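 How the source made its calls, unless noted: active means viability at or under a set limit in both replicates, limit being median viability minus 3 SD (cut at about 48% in these data, passing the limit was not always enough); inconclusive means at or under the limit in just one replicate; inactive means at or above the limit in both replicates.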

Columns and labels:
[1] = Her2 expression decrease, cell viability multiplex – SKBR3 breast tumor cells, AlphaScreen, ATP viability, primary screen (AID 461;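 active means Her2 level under about 52% in both replicate screens, with viability over 70% of control, limit read from the data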;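 on Her2 level: lower value means less Her2 protein in the cells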;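 on viability: percent of carrier control wells set as 100% viability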); conditions: SKBR3 Her2 protein level, 18-24 h, measured here: SKBR3 viability, ATP luminescence, at 10 µM
[2] = molecular target: Receptor tyrosine-protein kinase erbB-2 (Homo sapiens) (UniProt P04626); assay: as above; conditions: 18-24 h, at 10 µM, stronger effect = lower value
Receptor tyrosine-protein kinase erbB-2 (Homo sapiens), sequence (P04626 whole entry, looked up): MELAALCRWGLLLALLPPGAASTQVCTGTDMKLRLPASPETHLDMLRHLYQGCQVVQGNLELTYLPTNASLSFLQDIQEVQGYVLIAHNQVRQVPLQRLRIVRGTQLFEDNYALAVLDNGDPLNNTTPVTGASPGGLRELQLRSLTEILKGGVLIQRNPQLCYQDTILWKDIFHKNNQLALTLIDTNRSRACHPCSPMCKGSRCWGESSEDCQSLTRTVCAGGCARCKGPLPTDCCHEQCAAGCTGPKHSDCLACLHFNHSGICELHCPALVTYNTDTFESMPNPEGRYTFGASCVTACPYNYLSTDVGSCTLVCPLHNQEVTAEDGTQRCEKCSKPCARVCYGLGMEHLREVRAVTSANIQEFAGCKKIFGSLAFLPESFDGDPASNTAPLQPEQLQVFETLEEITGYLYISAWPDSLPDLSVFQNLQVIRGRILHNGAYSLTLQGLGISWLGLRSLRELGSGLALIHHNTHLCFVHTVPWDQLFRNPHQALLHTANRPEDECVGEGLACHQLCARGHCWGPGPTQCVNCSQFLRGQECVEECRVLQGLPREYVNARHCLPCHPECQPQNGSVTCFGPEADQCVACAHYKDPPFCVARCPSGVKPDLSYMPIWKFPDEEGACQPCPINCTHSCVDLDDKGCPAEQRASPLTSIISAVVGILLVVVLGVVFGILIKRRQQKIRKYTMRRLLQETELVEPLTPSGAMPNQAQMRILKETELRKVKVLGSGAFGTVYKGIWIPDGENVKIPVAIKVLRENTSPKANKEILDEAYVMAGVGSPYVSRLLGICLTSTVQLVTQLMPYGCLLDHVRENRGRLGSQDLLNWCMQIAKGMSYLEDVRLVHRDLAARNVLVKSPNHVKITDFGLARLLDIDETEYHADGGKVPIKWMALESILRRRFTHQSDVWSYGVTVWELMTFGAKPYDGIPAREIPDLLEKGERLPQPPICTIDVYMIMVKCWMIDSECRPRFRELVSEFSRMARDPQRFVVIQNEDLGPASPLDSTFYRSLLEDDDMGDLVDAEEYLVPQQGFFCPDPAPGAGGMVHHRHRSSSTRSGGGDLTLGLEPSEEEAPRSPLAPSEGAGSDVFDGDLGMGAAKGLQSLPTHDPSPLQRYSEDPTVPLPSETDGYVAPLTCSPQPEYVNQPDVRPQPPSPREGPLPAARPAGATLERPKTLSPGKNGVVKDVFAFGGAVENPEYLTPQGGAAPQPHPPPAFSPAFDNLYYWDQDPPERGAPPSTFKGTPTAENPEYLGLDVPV

[3] = reduced viability of SK-BR-3 breast cancer cells – cell-based, 24 h, human, pilot screen (AID 572;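 active means viability at or below 10% of carrier control in both of two separate runs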;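 further: compound exposure lasted between 18 and 24 h rather than exactly 24 h; 100% = carrier-treated control wells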); conditions: SK-BR-3 viability, CellTiter-Glo luminescence, at 10 µM, stronger effect = lower value
[4] = HUVEC growth inhibition – cell-based, human, primary screen (AID 575;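 active means viability at or below 30% in both replicate assays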;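 further: 100% = median of untreated cell wells with 0.1% DMSO on each plate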); conditions: HUVEC proliferation, CellTiter-Glo luminescence, 72 h; at 10 µM; stronger effect = lower value
Method in brief: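 Timing: 72 h treatment at 37 °C; material: HUVEC primary cells; technique: CellTiter-Glo luminescence measuring cellular ATP; controls: vehicle and MePR control wells; measure: percent of median DMSO-control luminescence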

[5] = H69AR cell proliferation blockers – human, duplicate replicates, primary screen (AID 580); conditions: H69AR lung tumor cells viability, ATP luminescence, 72 h; at 10 µM; stronger effect = lower value;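 further: 100% = mean luminescence of untreated wells and 0% = no signal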
[6] = MRP1 drug-resistance reversers in H69AR cells – cell-based, doxorubicin co-treatment, pilot screen (AID 601;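 active means viability loss from added drug above about 55%, and viability with drug at most 40%, in both replicates, limit read from the data, passing the limit was not always enough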); conditions: CellTiter-Glo, 72 h, at 10 µM; for differential viability (reversal): stronger effect = higher value
[7] = yeast transport mutant growth inhibition pilot in 384-well plates, post-Golgi transport modulator project (AID 636; in the data active means inhibition above about 31%); conditions: absorbance 615 nm, about 18 h, stronger effect = higher value
[8] = growth suppression of yeast trafficking mutant, preliminary HTS, modulators of trafficking downstream of Golgi apparatus project, 1536-format plate, OD 615 nm (AID 637; in the data active means inhibition above about 30%); conditions: yeast transport mutant growth, absorbance 615 nm, 18 h; stronger effect = higher value
[9] = H69AR cells + 2 uM doxorubicin, measured here: viability with 2 uM doxorubicin, stronger effect = lower value
[10] = H69AR cells, compound alone cytotoxicity

Row | SMILES | viability [1] | Her2 level [2] | viability [3] | viability [4] | viability [5] | differential viability (reversal) ([6]; H69AR cells + 2 uM doxorubicin) | viability [6, 9] | viability [6, 10] | inhibition [7] | inhibition [8]
1 | CCNC(=O)CC1C(=O)N(c2ccc(F)cc2)C(=O)N1CCC(C)C (stereo not given) | 103% | 80.5% (inactive) | 103% (inactive) | 98.4% (inactive) | 92.9% (inactive) | 8.4% (inactive) | 84.5% | 92.9% | 0.66% (inactive) | -3.64% (inactive)
2 | COCCNC(=O)C(c1ccncc1)N(C(=O)Cn1nnc2ccccc21)c1ccc(OC)cc1 (stereo not given) | 96% | 73.5% (inactive) | 96% (inactive) | 97.7% (inactive) | 104% (inactive) | 9.12% (inactive) | 95.1% | 104% | -7.03% (inactive) | 8.03% (inactive)
3 | O=C(N1CCCCCC1)N1CCN(C(=O)N2CCOCC2)CC1 | 105% | 104% (inactive) | 105% (inactive) | 94.9% (inactive) | 98.9% (inactive) | 5.18% (inactive) | 93.7% | 98.9% | 0.92% (inactive) | -8.55% (inactive)
4 | CC(=O)c1ccc(-c2nc3ccccc3n2C)o1 | 104% | 81% (inactive) | 104% (inactive) | 96.7% (inactive) | 72.7% (inactive) | 3.04% (inactive) | 69.6% | 72.7% | -6.8% (inactive) | -1.9% (inactive)
5 | Cc1ccc(C(=O)Nc2ccc3c(c2)OCO3)cc1S(=O)(=O)N1CCCC1 | 102% | 89% (inactive) | 102% (inactive) | 67.3% (inactive) | 82.6% (inactive) | -0.715% (inactive) | 83.3% | 82.6% | -4% (inactive) | 2.54% (inactive)
6 | CCOC(=O)C1CCCN(CCCc2ccccc2)C1 (stereo not given) | 104% | 91% (inactive) | 104% (inactive) | 105% (inactive) | 90.8% (inactive) | 3.21% (inactive) | 87.6% | 90.8% | -5.47% (inactive) | -1.9% (inactive)
7 | COc1ccc(C(c2nnnn2C2CCCC2)N2CCN(C3CCCC3)CC2)cc1OC (stereo not given) | 89.5% | 84% (inactive) | 89.5% (inactive) | 84.7% (inactive) | 106% (inactive) | 28.3% (inactive) | 77.7% | 106% | -7.26% (inactive) | -2.22% (inactive)
8 | CCOc1cc(C2c3c(n[nH]c3C)C(=O)N2c2ccc(Br)cc2)ccc1O (stereo not given) | 102% | 71.5% (inactive) | 102% (inactive) | 53.1% (inactive) | 72.9% (inactive) | 9.98% (inactive) | 62.9% | 72.9% | -4.27% (inactive) | 3.44% (inactive)
9 | OCCNc1nc2ccc(Cl)cc2[nH]1 | 84% | 100% (inactive) | 84% (inactive) | 108% (inactive) | 107% (inactive) | 9.03% (inactive) | 97.9% | 107% | -6.89% (inactive) | 5.08% (inactive)
10 | COC(=O)C(CC(C)C)NC(=O)CSc1nc(-c2ccccc2)c(C#N)c(=O)[nH]1 (stereo not given) | 110% | 90% (inactive) | 110% (inactive) | 107% (inactive) | 108% (inactive) | 7.26% (inactive) | 100% | 108% | -3.12% (inactive) | 4.1% (inactive)
11 | CCn1nc(CC(=O)Nc2nnc(CC(=O)N3CCCCC3)s2)c2ccccc2c1=O | 96% | 102% (inactive) | 96% (inactive) | 84.4% (inactive) | 97.5% (inactive) | 4.77% (inactive) | 92.7% | 97.5% | -0.52% (inactive) | -4.83% (inactive)
12 | COCCOC(=O)c1c(C)nc(SCC(=O)Nc2ccc(OC)cc2)c(C#N)c1-c1ccco1 | 108% | 87.5% (inactive) | 108% (inactive) | 73.9% (inactive) | 91% (inactive) | 14.7% (inactive) | 76.3% | 91% | -2.63% (inactive) | -5.97% (inactive)
13 | COc1ccc(C)cc1NC(=O)CSc1nnnn1Cc1ccccc1 | 83% | 96.5% (inactive) | 83% (inactive) | 82.1% (inactive) | 96.8% (inactive) | 6% (inactive) | 90.8% | 96.8% | -1.49% (inactive) | -2.62% (inactive)
14 | CCCCOC(=O)CN1C(=O)c2ccc(C(=O)OCCCC)cc2C1=O | 87% | 94% (inactive) | 87% (inactive) | 92.3% (inactive) | 106% (inactive) | 10.4% (inactive) | 95.3% | 106% | -2.97% (inactive) | 0.82% (inactive)
15 | Cn1ccnc1SCCC#N | 100% | 89.5% (inactive) | 100% (inactive) | 92.5% (inactive) | 99% (inactive) | 1.65% (inactive) | 97.3% | 99% | -2% (inactive) | 11% (inactive)
16 | CCOC(=O)c1[nH]c(C)c(C(=O)NCC2CCCO2)c1C (stereo not given) | 99% | 92% (inactive) | 99% (inactive) | 108% (inactive) | 101% (inactive) | 9.65% (inactive) | 91.3% | 101% | -2.47% (inactive) | -0.32% (inactive)

Row | SMILES | viability [1] | Her2 level [2] | viability [3] | viability [4] | viability [5] | differential viability (reversal) ([6]; H69AR cells + 2 uM doxorubicin) | viability [6, 9] | viability [6, 10] | inhibition [7] | inhibition [8]
17 | O=C(O)C1CC=CCC1C(=O)NCc1ccccc1 (stereo not given) | 106% | 87% (inactive) | 106% (inactive) | 91.1% (inactive) | 92.2% (inactive) | -3.77% (inactive) | 96% | 92.2% | -4.4% (inactive) | -2.38% (inactive)
18 | Cn1c2ccccc2c2c(C(=O)NCCCN3CCCC3=O)cn(C3CCCCC3)c(=O)c21 | 86% | 88.5% (inactive) | 86% (inactive) | 95.9% (inactive) | 83.7% (inactive) | 3.06% (inactive) | 80.7% | 83.7% | -4.53% (inactive) | -0.49% (inactive)
19 | Cc1ccccc1CN1CCN(CC(=O)NCc2ccccc2)C1=O | 113% | 117% (inactive) | 113% (inactive) | 97.9% (inactive) | 89.9% (inactive) | 6.96% (inactive) | 83% | 89.9% | -5.32% (inactive) | 2.79% (inactive)
20 | Cn1c(=O)cc(OCC(=O)NCCCN2CCN(c3cccc(Cl)c3)CC2)c2ccccc21 | 85.5% | 74.5% (inactive) | 85.5% (inactive) | 48.7% (inactive) | 63.7% (inactive) | -1.39% (inactive) | 65.1% | 63.7% | -6.53% (inactive) | -2.62% (inactive)
21 | CN1CCN(C(c2cccc(C(F)(F)F)c2)c2nnnn2C(C)(C)C)CC1 (stereo not given) | 94.5% | 86.5% (inactive) | 94.5% (inactive) | 102% (inactive) | 91.5% (inactive) | 1.82% (inactive) | 89.7% | 91.5% | -4.8% (inactive) | 0.82% (inactive)
22 | COc1cc(Cn2c(C(=O)O)cc3sccc32)cc(OC)c1OC | 107% | 102% (inactive) | 107% (inactive) | 98.4% (inactive) | 94.1% (inactive) | 2.41% (inactive) | 91.7% | 94.1% | -1.97% (inactive) | 6.56% (inactive)
23 | O=C(OCC(=O)c1c[nH]c2ccccc12)C1=COCCO1 | 96% | 76.5% (inactive) | 96% (inactive) | 100% (inactive) | 97.5% (inactive) | -2.48% (inactive) | 100% | 97.5% | -6.62% (inactive) | 6.17% (inactive)
24 | CNC(=O)CN(c1cc(C)ccc1OC)S(=O)(=O)c1ccc(C)cc1 | 93% | 113% (inactive) | 93% (inactive) | 108% (inactive) | 103% (inactive) | 2.79% (inactive) | 100% | 103% | -2.93% (inactive) | -7.58% (inactive)
25 | O=C(CN(Cc1ccc2c(c1)OCO2)C(=O)CNS(=O)(=O)c1ccccc1)NCc1ccco1 | 97% | 86.5% (inactive) | 97% (inactive) | 107% (inactive) | 99.4% (inactive) | 2.35% (inactive) | 97% | 99.4% | 0.41% (inactive) | -1.31% (inactive)
26 | O=C1CCCC(O)=C1C=Nc1ccc2c(c1)oc1ccccc12 | 102% | 101% (inactive) | 102% (inactive) | 63.7% (inactive) | 88.7% (inactive) | -11.3% (inactive) | 100% | 88.7% | -5.87% (inactive) | 1.11% (inactive)
27 | CC(C)Cc1cc(C(=O)Nc2c(F)cc(F)cc2Br)no1 | 88.5% | 106% (inactive) | 88.5% (inactive) | 107% (inactive) | 113% (inactive) | 30% (inactive) | 82.8% | 113% | 0.64% (inactive) | -4.33% (inactive)
28 | CNC(=O)CSc1nnc(-c2cccc(S(=O)(=O)N3CCOCC3)c2)n1-c1ccc(F)cc1 | 78.5% | 95% (inactive) | 78.5% (inactive) | 99.9% (inactive) | 93.2% (inactive) | -5.28% (inactive) | 98.5% | 93.2% | 0% (inactive) | -2.5% (inactive)
29 | O=C(Nc1ccc2c(c1)OCO2)c1cc2ncc(Br)cn2n1 | 101% | 104% (inactive) | 101% (inactive) | 84.8% (inactive) | 86.8% (inactive) | -17.3% (inactive) | 104% | 86.8% | -4.67% (inactive) | -0.16% (inactive)
30 | O=C(c1ccc(Cl)cc1)C1CCN(C(=O)NC2CCCCC2)CC1 | 92% | 92% (inactive) | 92% (inactive) | 101% (inactive) | 101% (inactive) | 14% (inactive) | 87% | 101% | -4.8% (inactive) | -7.26% (inactive)
31 | COc1ccc(-c2nnc(-c3cccs3)o2)cc1OC | 75% | 110% (inactive) | 75% (inactive) | 92.7% (inactive) | 94.6% (inactive) | 1.17% (inactive) | 93.5% | 94.6% | -3.78% (inactive) | -3.93% (inactive)
32 | Cc1ccc(S(=O)(=O)NC(=O)c2cc(C)n(CCCn3ccnc3)c2C)cc1 | 101% | 84% (inactive) | 101% (inactive) | 94.2% (inactive) | 90.7% (inactive) | 2.88% (inactive) | 87.8% | 90.7% | -7.2% (inactive) | 0.82% (inactive)
